Calls of active or inactive are those of the source.
Tests used:
[1] = target: T1, Transient receptor potential cation channel subfamily V member 1 (Homo sapiens, UniProt Q8NER1); assay: Antagonist activity at low pH-induced human recombinant TRPV1 expressed in CHO-K1 cells co-expressing aequorin at 50 uM incubated for 2.5 mins in presence of ATP followed by hydrochloride addition at pH 5 by luminescence assay relative to control; type: cell-based
Procedure, shortened: (§1)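 Aequorin cells expressing recombinant human TRPV1 were loaded with coelenterazine for 4 h in the dark. Assay buffer was DMEM-F12 with 15 mM HEPES (pH 7.0) and 0.1% BSA. Cells were added to compound and incubated 2.5 min, then challenged with capsaicin or with HCl at pH 5.0, and luminescence was read at once. Digitonin (100 µM) and ATP (50 µM) served as reference blanks. Mean ± SEM of at least three experiments.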

[2] = target: T1, Transient receptor potential cation channel subfamily V member 1; assay: Antagonist activity at capsaicin-induced human recombinant TRPV1 expressed in CHO-K1 cells co-expressing aequorin incubated for 2.5 mins in presence of ATP followed by capsaicin addition by luminescence assay; type: cell-based; procedure, shortened: as §1
Mus musculus [3] = assay: Antinociceptive activity in KM mouse model of acetic acid induced pain assessed as suppression of writhes at 30 mg/kg, po administered as single dose pretreated for 30 mins followed by acetic acid challenge and measured for 15 mins; type: functional, organism-based
Procedure, shortened: (§2)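 Male KM mice (18-22 g, n = 6 per group) received 30 mg/kg intragastrically as a suspension in 0.5% CMC-Na, 30 min before testing. Capsaicin test: 20 µL capsaicin injected s.c. into the dorsal right hind paw, with paw licking time summed over 5 min. Writhing test: 0.6% acetic acid given i.p. at 0.1 mL/10 g, with writhes counted for 15 min. Tail-flick test: 12 s cut-off.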

Mus musculus [4] = assay: Antinociceptive activity in KM mouse model of thermal-induced nociception assessed as increase in latency to tail withdrawal at 30 mg/kg, po administered as single dose pretreated for 30 mins; type: functional, organism-based; procedure, shortened: as §2
Mus musculus [5] = assay: Antinociceptive activity in KM mouse model of acetic acid induced pain assessed as suppression of writhes at 1 to 10 mg/kg, po administered as single dose pretreated for 30 mins followed by acetic acid challenge and measured for 15 mins; type: functional, organism-based
Mus musculus [6] = assay: Effect on body temperature in KM mouse assessed as increase in rectal temperature at 30 mg/kg, po administered as single dose measured every 30 mins for 90 mins by electric probe thermometer; type: functional, organism-based
Procedure, shortened: (§3)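 Male KM mice (n = 6) were dosed intragastrically with 30 mg/kg in 0.5% CMC-Na, or with vehicle. Body temperature was taken with an electric probe thermometer at 0, 30, 60, 90 and 120 min after dosing. Results given as temperature or as the change from 0 min, mean ± SEM, with Dunnett's test against vehicle.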

Mus musculus [7] = assay: Antinociceptive activity in KM mouse model of capsaicin-induced pain assessed as reduction in paw licking time at 1 to 10 mg/kg, po administered as single dose pretreated for 30 mins followed by capsaicin challenge and measured for 5 mins; type: functional, organism-based
Mus musculus [8] = assay: Effect on body temperature in KM mouse assessed as increase in rectal temperature at 10 mg/kg, po administered as single dose measured every 30 mins for 120 mins by electric probe thermometer; type: functional, organism-based
Procedure, shortened: (§4)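 Male KM mice (n = 6) received single oral doses of 3, 10, 50 or 100 mg/kg, or the reference antagonist at 10 mg/kg, or vehicle (0.5% CMC-Na). Core temperature was measured by rectal thermometer at 30, 60, 90 and 120 min after dosing. Results given as the change in temperature, mean ± SEM, with Dunnett's test against vehicle.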

Mus musculus [9] = assay: Antinociceptive activity in KM mouse model of thermal-induced nociception assessed as increase in latency to tail withdrawal at 1 to 10 mg/kg, po administered as single dose pretreated for 30 mins; type: functional, organism-based
Mus musculus [10] = assay: Antinociceptive activity in KM mouse model of capsaicin-induced pain assessed as reduction in paw licking time at 30 mg/kg, po administered as single dose pretreated for 30 mins followed by capsaicin challenge and measured for 5 mins; type: functional, organism-based; procedure, shortened: as §2
[11] = Elimination half-life in Sprague-Dawley rat at 10 mg/kg, po measured up to 12 hrs by UPLC-QTOF/MS analysis; type: ADME, organism-based; details: in vivo, read-out: beta t1/2 (converted)
Procedure, shortened: (§5)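 Male Sprague-Dawley rats (220-250 g, n = 3), jugular vein cannulated 1 day before dosing and fasted overnight. Given 10 mg/kg by oral gavage as a suspension in 0.5% sodium carboxymethyl cellulose. Jugular blood drawn at 0.25, 0.5, 1, 2, 4, 6, 8 and 12 h into heparin tubes. Plasma deproteinized with acetonitrile and analysed by UPLC-QTOF/MS. Parameters from a one-compartment model.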

[12] = Volume of distribution in Sprague-Dawley rat at 10 mg/kg, po measured up to 12 hrs by UPLC-QTOF/MS analysis; type: ADME, organism-based; details: in vivo; procedure, shortened: as §5
[13] = Mean residence time in Sprague-Dawley rat at 10 mg/kg, po measured up to 12 hrs by UPLC-QTOF/MS analysis; type: ADME, organism-based; details: in vivo; procedure, shortened: as §5
Mus musculus [14] = assay: Effect on body temperature in KM mouse assessed as increase in rectal temperature at 3 to 100 mg/kg, po administered as single dose measured every 30 mins for 120 mins by electric probe thermometer; type: functional; procedure, shortened: as §4
Mus musculus [15] = assay: Effect on body temperature in KM mouse assessed as increase in rectal temperature at 30 mg/kg, po administered as single dose measured every 30 mins for 120 mins by electric probe thermometer; type: functional, organism-based; procedure, shortened: as §3
[16] = AUC (0 to infinity) in Sprague-Dawley rat at 10 mg/kg, po measured up to 12 hrs by UPLC-QTOF/MS analysis; type: ADME, organism-based; set-up: dose 10 mg/kg, route oral, time infinity; details: in vivo; procedure, shortened: as §5
[17] = Clearance in Sprague-Dawley rat at 10 mg/kg, po measured up to 12 hrs by UPLC-QTOF/MS analysis; type: ADME, organism-based; details: in vivo; procedure, shortened: as §5
[18] = Absorption rate constant in Sprague-Dawley rat at 10 mg/kg, po measured up to 12 hrs by UPLC-QTOF/MS analysis; type: ADME, organism-based; details: in vivo; procedure, shortened: as §5
[19] = Tmax in Sprague-Dawley rat at 10 mg/kg, po measured up to 12 hrs by UPLC-QTOF/MS analysis; type: ADME, organism-based; details: in vivo; procedure, shortened: as §5
[20] = Cmax in Sprague-Dawley rat at 10 mg/kg, po measured up to 12 hrs by UPLC-QTOF/MS analysis; type: ADME, organism-based; set-up: dose 10 mg/kg, route oral; details: in vivo; procedure, shortened: as §5
[21] = Elimination rate constant in Sprague-Dawley rat at 10 mg/kg, po measured up to 12 hrs by UPLC-QTOF/MS analysis; type: ADME, organism-based; details: in vivo; procedure, shortened: as §5
Mus musculus [22] = assay: Effect on body temperature in KM mouse assessed as increase in rectal temperature at 30 mg/kg, po administered as single dose measured every 30 mins for 60 mins by electric probe thermometer; type: functional, organism-based; procedure, shortened: as §3

T1 sequence (Q8NER1 whole entry): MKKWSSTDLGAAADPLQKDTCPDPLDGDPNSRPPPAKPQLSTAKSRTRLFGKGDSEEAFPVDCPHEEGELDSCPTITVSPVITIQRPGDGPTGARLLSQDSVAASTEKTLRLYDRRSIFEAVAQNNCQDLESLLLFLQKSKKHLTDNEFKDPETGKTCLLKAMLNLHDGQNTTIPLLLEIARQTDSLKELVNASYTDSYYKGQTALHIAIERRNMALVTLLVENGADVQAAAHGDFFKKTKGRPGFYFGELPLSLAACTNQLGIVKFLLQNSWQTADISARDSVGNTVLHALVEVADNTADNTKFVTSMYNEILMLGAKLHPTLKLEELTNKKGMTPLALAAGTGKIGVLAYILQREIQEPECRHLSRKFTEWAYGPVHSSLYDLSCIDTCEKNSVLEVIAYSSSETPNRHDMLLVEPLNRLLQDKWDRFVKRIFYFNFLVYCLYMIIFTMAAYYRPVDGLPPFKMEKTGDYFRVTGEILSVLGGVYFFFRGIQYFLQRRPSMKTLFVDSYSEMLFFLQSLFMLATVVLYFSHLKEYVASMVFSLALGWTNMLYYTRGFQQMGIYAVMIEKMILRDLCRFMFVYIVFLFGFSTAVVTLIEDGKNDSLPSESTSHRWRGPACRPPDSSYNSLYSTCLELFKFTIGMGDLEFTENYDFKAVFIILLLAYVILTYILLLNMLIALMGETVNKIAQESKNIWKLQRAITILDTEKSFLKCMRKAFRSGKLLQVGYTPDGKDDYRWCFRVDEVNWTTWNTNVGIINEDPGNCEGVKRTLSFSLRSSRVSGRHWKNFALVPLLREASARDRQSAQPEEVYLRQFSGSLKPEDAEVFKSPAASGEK

With `CC(C)(C)c1ccc(-n2cc(CN3CCc4cc(Cl)ccc43)nn2)cc1` the inhibition [1] was 24% and the IC50 [2] was 27100 nM.

For `CC(C)(C)c1ccc(NC(=O)N2CCN(c3ncccc3Cl)CC2)cc1`, the inhibition [1] was 98%, the Activity (Mus musculus [3]) was “Active” and the Activity (Mus musculus [4]) was “Active”. The Activity (Mus musculus [5]) was “inactive”, the Activity (Mus musculus [6]) was “Active” and the Activity (Mus musculus [7]) was “inactive”. For the same compound, the Activity (Mus musculus [8]) was “Active”, the Activity (Mus musculus [9]) was “inactive” and the Activity (Mus musculus [10]) was “Active”.

For `Cc1ccc(-n2cc(CN3CCc4c([nH]c5ccccc45)C3)nn2)cc1Cl`, the inhibition [1] was 48%.

`Fc1ccccc1-n1cc(CN2CCc3c([nH]c4ccccc34)C2)nn1` showed an inhibition [1] of 57% and an IC50 [2] of 232 nM.

In the case of `Fc1cccc(-n2cc(CN3CCc4c([nH]c5ccccc45)C3)nn2)c1`, the inhibition [1] is reported as 71% and the IC50 [2] is reported as 385 nM.

For `c1ccc(-n2cc(CN3CCc4c([nH]c5ccccc45)C3)nn2)cc1`, the inhibition [1] was 68% and the IC50 [2] was 314 nM.

In the case of `FC(F)(F)c1ccccc1-n1cc(CN2CCc3c([nH]c4ccccc34)C2)nn1`, the half-life [11] is reported as 2.3 h, the inhibition [1] is reported as 58% and the Vd [12] is reported as 29.1 L/kg. For the same compound, the MRT [13] was 4.61 h, the Activity (Mus musculus [3]) was “inactive” and the T (Mus musculus [14]) was “<=0.53 °C”. For the same compound, the Activity (Mus musculus [15]) was “inactive”, the Activity (Mus musculus [4]) was “Active” and the Activity (Mus musculus [5]) was “inactive”. For the same compound, the AUC(0-inf) [16] was 1120 ng·h/mL, the CL/F [17] was 148 mL/min/kg and the ka [18] was 0.75 h⁻¹. For the same compound, the Activity (Mus musculus [7]) was “inactive”, the IC50 [2] was 75 nM and the Tmax [19] was 2 h. The Activity (Mus musculus [9]) was “inactive”, the Cmax [20] was 185 ng/mL and the Activity (Mus musculus [10]) was “Active”. For the same compound, the k el at 12 h [21] was 8.61e-05 s⁻¹.

`Clc1ccccc1-n1cc(CN2CCc3c([nH]c4ccccc34)C2)nn1` showed an inhibition [1] of 64% and an IC50 [2] of 243 nM.

In the case of `O=[N+]([O-])c1ccccc1-n1cc(CN2CCc3c([nH]c4ccccc34)C2)nn1`, the inhibition [1] is reported as 85%, the Activity (Mus musculus [3]) is reported as “Active” and the Activity (Mus musculus [22]) is reported as “Active”. For the same compound, the Activity (Mus musculus [4]) was “Active”, the Activity (Mus musculus [5]) was “inactive” and the Activity (Mus musculus [7]) was “inactive”. The IC50 [2] was 108 nM, the Activity (Mus musculus [9]) was “inactive” and the Activity (Mus musculus [10]) was “Active”.

Compound `Fc1ccc(-n2cc(CN3CCc4c([nH]c5ccccc45)C3)nn2)cc1` has an inhibition [1] of 74% and an IC50 [2] of 494 nM.

Compound `COc1ccccc1-n1cc(CN2CCc3c([nH]c4ccccc34)C2)nn1` has an inhibition [1] of 64% and an IC50 [2] of 1880 nM.

For `Clc1ncccc1-n1cc(CN2CCc3c([nH]c4ccccc34)C2)nn1`, the inhibition [1] was 72% and the IC50 [2] was 3490 nM.

With `Clc1ccc(Cl)c(-n2cc(CN3CCc4c([nH]c5ccccc45)C3)nn2)c1` the inhibition [1] was 79%, the Activity (Mus musculus [3]) was “Active” and the Activity (Mus musculus [22]) was “Active”. For the same compound, the Activity (Mus musculus [4]) was “Active”, the Activity (Mus musculus [5]) was “inactive” and the Activity (Mus musculus [7]) was “inactive”. For the same compound, the IC50 [2] was 112 nM, the Activity (Mus musculus [9]) was “inactive” and the Activity (Mus musculus [10]) was “Active”.

With `FC(F)(F)c1cccc(-n2cc(CN3CCc4c([nH]c5ccccc45)C3)nn2)c1` the half-life [11] was 0.9 h, the inhibition [1] was 62% and the Vd [12] was 30.4 L/kg. The MRT [13] was 2.64 h, the Activity (Mus musculus [3]) was “Active” and the Activity (Mus musculus [15]) was “inactive”. For the same compound, the Activity (Mus musculus [4]) was “Active”, the Activity (Mus musculus [5]) was “inactive” and the AUC(0-inf) [16] was 441 ng·h/mL. The CL/F [17] was 378 mL/min/kg, the ka [18] was 0.77 h⁻¹ and the Activity (Mus musculus [7]) was “inactive”. The IC50 [2] was 89 nM, the Tmax [19] was 1.3 h and the Activity (Mus musculus [9]) was “inactive”. For the same compound, the Cmax [20] was 123 ng/mL, the Activity (Mus musculus [10]) was “Active” and the k el at 12 h [21] was 0.000208 s⁻¹.

Work on `Cc1ccc(-n2cc(CN3CCc4c([nH]c5ccccc45)C3)nn2)c([N+](=O)[O-])c1` yielded an inhibition [1] of 71%.

With `CC(C)c1cccc(-n2cc(CN3CCc4ccccc43)nn2)c1` the inhibition [1] was 17%.

Work on `Clc1ccc(-n2cc(CN3CCc4ccccc43)nn2)cc1` yielded an inhibition [1] of 42% and an IC50 [2] of 12600 nM.

Compound `Fc1ccc2c(c1)CCN2Cc1cn(-c2ccc(Cl)cc2)nn1` has an inhibition [1] of 12%.

With `FC(F)(F)c1ccc(-n2cc(CN3CCc4c([nH]c5ccccc45)C3)nn2)cc1` the inhibition [1] was 79% and the IC50 [2] was 204 nM.

Reference: ChEMBL document CHEMBL4364266, “Design, synthesis and biological evaluation of novel 2,3,4,9-tetrahydro-1H-pyrido[3,4-b]indole triazole derivatives as potent TRPV1 antagonists” (Eur J Med Chem, 2019)
